Calls of active or inactive are those of the source. The calls are words filed in the database; no cut-off is given here.
Legend:
[1] = species on record: Homo sapiens; experiment: Inhibition of IL1-beta induced nitrite production in human articular chondrocytes at 10 ug/ml after 120 hrs; format: functional, cell-based
[2] = species on record: Homo sapiens; experiment: Inhibition of IL1-beta induced PGE2 production in human articular chondrocytes at 10 ug/ml to 100 ug/ml; format: functional, cell-based
Method in brief: (§1)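 Human articular chondrocytes came from cartilage taken at femoral neck fracture surgery and were isolated by enzymatic digestion. After 24 h in culture they were exposed to compound (10, 50, 100 µg/mL) with IL-1β (10 ng/mL). Supernatant was collected at 120 h and PGE2 was quantified by enzyme immunoassay (detection limit 1 pg/mL). Values are means with SEM.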

[3] = species on record: Homo sapiens; experiment: Inhibition of IL1-beta induced nitrite production in human articular chondrocytes at 50 ug/ml after 120 hrs; format: functional, cell-based
[4] = species on record: Homo sapiens; experiment: Inhibition of IL1-beta induced nitrite production in human articular chondrocytes at 100 ug/ml after 120 hrs; format: functional, cell-based
[5] = Toxicity in human articular chondrocytes assessed as reduction of tetrazolium salt metabolism after 120 hrs by MTT assay; format: cell-based
Method in brief: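 Enzymatically isolated human articular chondrocytes were treated with compound (10, 50, 100 µg/mL) plus IL-1β (10 ng/mL). Viability was measured at 120 h by MTT cleavage by mitochondrial dehydrogenases and read as absorbance, mean with SEM.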

[6] = species on record: Homo sapiens; experiment: Inhibition of IL1-beta induced glycosaminoglycans depletion in human articular chondrocytes 10 ug/ml to 100 ug/ml; format: functional, cell-based
Method in brief: (§2)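 Cartilage from femoral neck fracture patients was digested enzymatically to give chondrocytes. After 24 h the cells received compound at 10, 50 and 100 µg/mL together with IL-1β at 10 ng/mL. Total GAGs released into the medium were measured at 120 h and expressed as µg/mL, mean with SEM.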

[7] = species on record: Homo sapiens; experiment: Inhibition of IL1-beta induced MMP3 secretion in human articular chondrocytes at 10 ug/ml to 100 ug/ml; format: functional, cell-based
Method in brief: (§3)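 Chondrocytes were isolated from human articular cartilage taken at femoral neck fracture surgery, by sequential hyaluronidase, pronase and collagenase digestion, then cultured. After 24 h they were treated with test compound (10, 50 and 100 µg/mL) plus IL-1β (10 ng/mL). Supernatants were collected at 120 h and MMP-3 was measured by ELISA (detection limit 1 ng/mL). Values are means with SEM.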

[8] = Inhibition of IL1-beta induced glycosaminoglycans depletion in human articular chondrocytes at 100 ug/ml; format: functional; method in brief: as §2
[9] = Inhibition of IL1-beta induced PGE2 production in human articular chondrocytes at 100 ug/ml; format: functional; method in brief: as §1
[10] = Inhibition of IL1-beta induced MMP3 secretion in human articular chondrocytes at 100 ug/ml; format: functional; method in brief: as §3

Row | Structure (SMILES) | Activity [1] | Activity [2] | Activity [3] | Activity [4] | Activity [5] | Activity [6] | Activity [7] | Activity [8] [ng/mL] | Activity [9] [ng/mL] | Activity [10] [ng/mL]
1 | O=C1/C(=C/c2ccc(Cl)cc2)S/C(=N\c2ccccc2)N1CCO | Active | Active | Active | Active | Non-toxic | Active | – | – | – | –
2 | COc1ccc(/C=C2\S/C(=N\c3ccccc3)N(CCCO)C2=O)cc1 | Active | Active | Active | Active | Non-toxic | Active | Active | – | – | –
3 | O=C1/C(=C/c2ccc(Cl)cc2)S/C(=N\c2ccccc2)N1CCCO | Active | Active | Active | Active | Non-toxic | Active | – | – | – | –
4 | COc1cccc(/C=C2\S/C(=N\c3ccccc3)N(CCO)C2=O)c1 | Active | Active | Active | Active | Non-toxic | Active | – | – | – | –
5 | CSc1ccc(/C=C2\S/C(=N\c3ccccc3)N(CCCO)C2=O)cc1 | Active | Active | Active | Active | Non-toxic | Active | – | – | – | –
6 | CSc1ccc(/C=C2\S/C(=N\c3ccccc3)N(CCO)C2=O)cc1 | Active | Active | Active | Active | Non-toxic | – | – | 339000 | – | –
7 | CS(=O)(=O)c1ccc(/C=C2\S/C(=N\c3ccccc3)N(CCCO)C2=O)cc1 | Active | – | Active | Active | Non-toxic | Active | – | – | 53.22 | –
8 | CS(=O)(=O)c1ccc(/C=C2\S/C(=N\c3ccccc3)N(CCO)C2=O)cc1 | Active | Active | Active | Active | Non-toxic | Active | – | – | – | –
9 | COc1ccc(/C=C2\S/C(=N\c3ccccc3)N(CCO)C2=O)cc1 | Active | Active | Active | Active | Non-toxic | Active | – | – | – | –
10 | COc1ccc2c(c1)c(CC(=O)O)c(C)n2C(=O)c1ccc(Cl)cc1 [INDOMETHACIN] | – | – | – | – | – | – | – | – | – | 62.64
11 | CCCN1C(=O)/C(=C/c2cccc(OC)c2)S/C1=N\c1ccccc1 | Active | Active | Active | Active | – | – | – | – | – | –
12 | COc1cccc(/C=C2\S/C(=N\c3ccccc3)N(CCCO)C2=O)c1 | Active | Active | Active | Active | Non-toxic | Active | – | – | – | –

— ChEMBL document CHEMBL1137539, “Synthesis and in vitro evaluation of 5-arylidene-3-hydroxyalkyl-2-phenylimino-4-thiazolidinones with antidegenerative activity on human chondrocyte cultures” (Bioorg Med Chem, 2007)
